Results: publication PMC4636733 (The Biochemical journal, 2012)

Assays:
[1] = molecular target: PbIMPDH-A (IMPDH-A from Penicillium brevicompactum) (Penicillium brevicompactum, UniProt A0A9W9QLZ9); experiment: IMPDH enzyme assay; assay type: biochemical
[2] = molecular target: PbIMPDH-B (IMPDH-B from P. brevicompactum) (Penicillium brevicompactum, UniProt F1DBB2); experiment: biochemical
[3] = molecular target: PbIMPDH-A Tyr411 substituted with Phe (Penicillium brevicompactum, UniProt A0A9W9QLZ9, Y425F); experiment: MPA inhibition of PbIMPDH-A variant 411*; assay type: biochemical; settings: read-out: IC50, 411*, PbIMPDH-A Tyr411 to Phe
[4] = molecular target: PbIMPDH-B Phe411 substituted with Tyr (Penicillium brevicompactum, UniProt F1DBB2, F415Y); experiment: MPA inhibition of PbIMPDH-B variant 411*; assay type: biochemical
Sequence of PbIMPDH-B Phe411 substituted with Tyr (F1DBB2 whole entry F415Y): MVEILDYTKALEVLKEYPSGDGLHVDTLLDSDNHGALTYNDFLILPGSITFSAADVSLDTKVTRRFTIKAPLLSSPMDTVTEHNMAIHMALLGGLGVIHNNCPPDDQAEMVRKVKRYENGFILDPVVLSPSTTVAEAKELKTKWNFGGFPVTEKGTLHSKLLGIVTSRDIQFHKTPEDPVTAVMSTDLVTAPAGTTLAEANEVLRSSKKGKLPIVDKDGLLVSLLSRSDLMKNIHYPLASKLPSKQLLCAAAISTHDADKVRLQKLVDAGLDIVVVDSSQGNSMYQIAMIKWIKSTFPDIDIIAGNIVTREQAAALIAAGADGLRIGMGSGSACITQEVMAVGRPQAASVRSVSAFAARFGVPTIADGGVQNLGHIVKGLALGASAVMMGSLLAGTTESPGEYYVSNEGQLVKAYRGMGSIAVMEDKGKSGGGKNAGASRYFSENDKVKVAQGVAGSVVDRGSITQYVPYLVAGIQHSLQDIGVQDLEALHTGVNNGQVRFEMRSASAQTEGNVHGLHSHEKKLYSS

[5] = molecular target: AnImdA Tyr411 substituted with Phe (Aspergillus nidulans, UniProt C8V6R6, Y186F); experiment: MPA inhibition of AnImdA variant 411*; assay type: biochemical
[6] = system: AnImdA, PcIMPDH-A and PcIMPDH-B; experiment: MPA inhibition of the MPA-sensitive fungal IMPDHs; assay type: biochemical; settings: range over AnImdA
P. chrysogenum = experiment: Spot assay to determine sensitivity towards MPA; assay type: cell-based, Penicillium chrysogenum; settings: CYA plates with 200 μg/ml MPA (method) / 6.2 μM MPA (legend of Figure 2A), 25°C
Procedure, shortened: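 Strain IBT5857 spores harvested into sterile water. 10-fold serial dilutions spotted onto CYA with or without MPA, most concentrated spot ~10⁶ spores. MPA stock was 25 mg/ml in methanol, and every plate held 0.8% (v/v) methanol. Stock and plates were made just before spotting to avoid MPA degradation. Grown at 25°C; growth of dilution series scored.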

[7] = system: E. coli ΔguaB expressing PbIMPDH-B; experiment: Bacterial complementation assay with MPA; assay type: cell-based; settings: 100 μM MPA, no guanosine
Procedure, shortened: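 E. coli BL21(DE3) ΔguaB host (no endogenous IMPDH) carrying N-terminal His6-tagged fungal IMPDH on a pET28-derived vector. Overnight LB cultures with 25 μg/ml kanamycin; 1:20 serial dilutions spotted on M9 minimal medium with 0.5% casamino acids, 100 μg/ml L-tryptophan, 0.1% thiamin, kanamycin, 66 μM IPTG, ± 100 μM MPA; guanosine plates get 50 μg/ml. Incubated overnight at 37°C, then at room temperature; growth scored.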

Imd2 = Imd2 from Saccharomyces cerevisiae; cited from earlier work
Imd3 = Imd3 from Saccharomyces cerevisiae; cited from earlier work
[8] = cited from earlier work
[9] = molecular target: AnImdA (IMPDH from Aspergillus nidulans) (Aspergillus nidulans, UniProt C8V6R6); experiment: biochemical
[10] = molecular target: PcIMPDH-A (IMPDH-A from Penicillium chrysogenum) (Penicillium chrysogenum, UniProt B6HC24); experiment: biochemical
[11] = molecular target: PcIMPDH-B (IMPDH-B from P. chrysogenum) (Penicillium chrysogenum, UniProt B6H451); experiment: biochemical
[12] = system: NC(=O)c1ccc[n+]([C@@H]2O[C@H](COP(=O)([O-])OP(=O)(O)OC[C@H]3O[C@@H](n4cnc5c(N)ncnc54)[C@H](O)[C@@H]3O)[C@@H](O)[C@H]2O)c1; experiment: cells, lysate or membranes named; settings: pH 8.0

Sequence of PbIMPDH-B (IMPDH-B from P. brevicompactum) (F1DBB2 whole entry): as the sequence (F1DBB2 whole entry F415Y) above, with Y415F counted along it

COc1c(C)c2c(c(O)c1C/C=C(\C)CCC(=O)O)C(=O)OC2 [MPA, mycophenolic acid]
fold more resistant to MPA ([1]; PbIMPDH-A versus IMPDHs from the other filamentous fungi): 10 fold | IC50 ([1]; read-out: IC50 (MPA), WT PbIMPDH-A, saturating IMP, half-saturating NAD^+, 25°C): 0.43 ± 0.03 µM | IC50 [2]: 27 ± 9 µM | IC50 [3]: 0.16 ± 0.02 µM | IC50 [4]: 25 ± 2 µM | IC50 [5]: 0.026 ± 0.002 µM | IC50 [6]: 0.026 to 0.06 µM | sensitivity towards MPA (growth of spore dilutions) (P. chrysogenum): more resistant to MPA than A. nidulans | growth on minimal media with MPA [7]: resistant | IC50 (Imd2): 70 µM | IC50 (Imd3): 0.5 µM | increase of IMP concentrations in the presence of MPA [8]: 10-35 fold | IC50 [9]: 0.026 ± 0.002 µM | IC50 [10]: 0.036 ± 0.004 µM | IC50 [11]: 0.06 ± 0.01 µM

NC(=O)c1ccc[n+]([C@@H]2O[C@H](COP(=O)([O-])OP(=O)(O)OC[C@H]3O[C@@H](n4cnc5c(N)ncnc54)[C@H](O)[C@@H]3O)[C@@H](O)[C@H]2O)c1 [NAD^+, nicotinamide adenine dinucleotide]
Km ([2]; read-out: KM (NAD^+), PbIMPDH-B): 790 ± 140 µM

AnImdA (IMPDH from Aspergillus nidulans) (Aspergillus nidulans FGSC A4)
Km ([12]; other: AnImdA): 170 ± 70 µM | kcat/Km ([12]; other: AnImdA): 4,400 ± 100 M^−1s^−1

PcIMPDH-A (IMPDH-A from Penicillium chrysogenum) (Penicillium rubens Wisconsin 54-1255)
Km ([12]; other: PcIMPDH-A): 290 ± 60 µM | kcat/Km ([12]; other: PcIMPDH-A): 2900 ± 300 M⁻¹ s⁻¹

PcIMPDH-B (IMPDH-B from P. chrysogenum) (Penicillium rubens Wisconsin 54-1255)
Km ([12]; other: PcIMPDH-B): 640 ± 130 µM | kcat/Km ([12]; other: PcIMPDH-B): 11 ± 6 M⁻¹ s⁻¹
